{"data": "Results from different studies", "target": "cGMP-dependent protein kinase 1 (PRKG1, Homo sapiens, UniProt Q13976)", "Sequence (Q13976 1-671, as in one of the studies)": "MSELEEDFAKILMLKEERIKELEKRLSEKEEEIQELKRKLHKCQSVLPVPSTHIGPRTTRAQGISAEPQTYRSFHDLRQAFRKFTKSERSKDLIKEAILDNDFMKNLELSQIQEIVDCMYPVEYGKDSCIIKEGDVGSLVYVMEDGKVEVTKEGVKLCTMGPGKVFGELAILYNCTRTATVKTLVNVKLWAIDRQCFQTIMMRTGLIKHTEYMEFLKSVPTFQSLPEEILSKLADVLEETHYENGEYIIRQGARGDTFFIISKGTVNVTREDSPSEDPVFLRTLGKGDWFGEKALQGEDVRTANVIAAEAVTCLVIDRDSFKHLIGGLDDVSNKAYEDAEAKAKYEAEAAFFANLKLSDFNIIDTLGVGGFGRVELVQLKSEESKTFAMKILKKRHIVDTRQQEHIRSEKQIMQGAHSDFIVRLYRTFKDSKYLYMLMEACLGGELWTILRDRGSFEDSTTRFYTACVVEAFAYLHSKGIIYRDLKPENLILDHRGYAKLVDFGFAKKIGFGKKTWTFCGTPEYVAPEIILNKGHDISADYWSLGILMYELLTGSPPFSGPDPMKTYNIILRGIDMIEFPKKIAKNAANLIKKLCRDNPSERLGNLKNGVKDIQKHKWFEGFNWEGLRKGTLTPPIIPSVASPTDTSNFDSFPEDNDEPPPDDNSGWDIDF", "note": "Lines come from different studies, so protocols differ."}
{"SMILES": "Cn1cc(-c2cccc(N3CCc4c(sc5c4CC(C)(C)C5)C3=O)c2CO)cc(Nc2ccncn2)c1=O", "test": "enzyme activity, inhibitor", "conditions": "1 µM", "measurement": "inhibition", "value": "4%"}
{"SMILES": "C#Cc1n[nH]c2c(-c3cn([C@@H](C)c4ccccn4)c(=O)[nH]c3=O)cc(F)cc12", "test": "enzyme activity, inhibitor", "conditions": "0.1 µM", "measurement": "inhibition", "value": "0.5%"}
{"SMILES": "Nc1ncc(-c2nc(N3CCOCC3)nc(N3CCOCC3)n2)c(C(F)F)n1", "test": "binding, competition with immobilised ligand", "conditions": "10 µM", "measurement": "remaining binding", "value": "79%"}
{"SMILES": "Cn1cc(-c2cc(F)cc(N3CCn4c(cc5c4CCCC5)C3=O)c2CO)cc(Nc2ccc(N3CCN(C4COC4)CC3)cn2)c1=O", "test": "enzyme activity, inhibitor", "conditions": "0.1 µM", "measurement": "inhibition", "value": "8%"}
{"SMILES": "N#CC1(c2ccccn2)CCN(Cc2cc(C(=O)O)c(=O)n3ccccc23)CC1", "test": "cell-free assay, competition with immobilised ligand", "conditions": "1 µM", "measurement": "remaining binding", "value": "98%"}
{"SMILES": "C#Cc1n[nH]c2c(-c3cn([C@@H](C)c4ccccc4)c(=O)[nH]c3=O)cc(F)cc12", "test": "enzyme activity, inhibitor", "conditions": "0.1 µM", "measurement": "inhibition", "value": "5.1%"}
{"SMILES": "CN1CCC(c2cc(-c3ccncc3)c(-c3ccc(F)cc3)[nH]2)CC1", "test": "enzyme activity, inhibitor", "conditions": "10 µM", "measurement": "inhibition", "value": "9%"}
{"SMILES": "COc1cc(Nc2ncc(F)c(Nc3ccc4c(n3)NC(=O)C(C)(C)O4)n2)cc(OC)c1OC", "test": "binding", "conditions": "10 µM", "measurement": "inhibition", "value": "0%"}
{"SMILES": "COc1ncccc1-c1cnn2ccc(N3CCN(C(=O)OC(C)C)CC3)nc12", "test": "binding, competition with immobilised ligand", "conditions": "1 µM", "measurement": "remaining binding", "value": "100%"}
{"SMILES": "Cc1nn(C)cc1-c1nc2c(N3CCN(Cc4ccc(Cl)cc4)CC3)c(Cl)cnc2[nH]1", "test": "binding, competition with immobilised ligand", "conditions": "1 µM", "measurement": "remaining binding", "value": "100%"}
{"SMILES": "Cn1cncc1[C@](O)(COc1ccc(C#N)cc1-c1ccc(OC(F)(F)F)cc1)c1ccc(C#N)cc1", "test": "cell-free assay, competition with immobilised ligand", "conditions": "1 µM", "measurement": "remaining binding", "value": "91%"}
